Data reported in ChEMBL document CHEMBL3797182, “In vitro evaluation of imidazo[4,5-c]quinolin-2-ones as gametocytocidal antimalarial agents” (Bioorg Med Chem Lett, 2016).

What was measured:
HepG2 = assay: Cytotoxicity against human HepG2 cells assessed as cell viability after 24 hrs; format: cell-based; conditions: HepG2, 24 h
Summary of the method: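 HepG2 cell viability as general cytotoxicity. 1536-well, 11-point dose-response in duplicate, top concentration 46 μM. Torin 2 positive control, DMSO negative control.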

Plasmodium falciparum [1] = assay: Gametocytocidal activity against chloroquine-sensitive late gametocytic stage (III to V) of Plasmodium falciparum 3D7 after 72 hrs by Alamar Blue assay; format: functional, organism-based; conditions: 3D7, 72 h
Summary of the method: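 Late-stage (III–V) P. falciparum 3D7 gametocytes. AlamarBlue redox indicator reads cytosolic metabolic activity as a measure of gametocyte viability. 1536-well format, 11-point dose-response, duplicates. Torin 2 positive control, DMSO negative control.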

Plasmodium falciparum [2] = assay: Antimalarial activity against chloroquine-sensitive asexual blood stage of Plasmodium falciparum 3D7 infected in RBC after 72 hrs by SYBR Green assay; format: functional, organism-based; conditions: 3D7, 72 h
Summary of the method: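 Asexual blood-stage P. falciparum 3D7 (chloroquine-sensitive) parasites. 1536-well format, 11-point dose-response, duplicate tests. Torin 2 served as positive control and DMSO as negative control.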

Plasmodium falciparum [3] = assay: Selectivity ratio of IC50 for chloroquine-sensitive late gametocytic stage (III to V) of Plasmodium falciparum 3D7 to IC50 for chloroquine-sensitive asexual blood stage of Plasmodium falciparum 3D7; format: functional

| Structure (SMILES) | IC50 (HepG2) [nM] | IC50 (Plasmodium falciparum [1]) [nM] | IC50 (Plasmodium falciparum [2]) [nM] | Ratio IC50 (Plasmodium falciparum [3]) |
| --- | --- | --- | --- | --- |
| Cn1c(=O)n(-c2cccc(C(F)(F)F)c2)c2c3cc(-c4cnc(N)nc4)ccc3ncc21 | 1330 | 52 | 17 | – |
| Nc1ncc(-c2ccc3ncc4[nH]c(=O)n(-c5cccc(C(F)(F)F)c5)c4c3c2)cn1 | 2540 | 450 | 213 | – |
| Cn1c(=O)n(-c2cccc(C(F)(F)F)c2)c2c3cc(-c4ccc5[nH]cnc5c4)ccc3ncc21 | 2630 | 157 | 65 | – |
| Cn1c(=O)n(-c2cccc(C(F)(F)F)c2)c2c3cc(-c4ccc(S(N)(=O)=O)cc4)ccc3ncc21 | > 45000 | 816 | 452 | 1 |
| Cn1c(=O)n(-c2cccc(C(F)(F)F)c2)c2c3cc(-c4ccc(O)cc4)ccc3ncc21 | 2330 | 229 | 114 | 1 |
| COc1cccc(-n2c(=O)n(C)c3cnc4ccc(-c5ccc(N)nc5)cc4c32)c1 | 2530 | 126 | 88 | – |
| CC(=O)Nc1ccc(-c2ccc3ncc4c(c3c2)n(-c2cccc(C(F)(F)F)c2)c(=O)n4C)cn1 | 3980 | 42 | 25 | – |
| Cn1c(=O)n(-c2cccc(C(F)(F)F)c2)c2c3cc(-c4cccnc4)ccc3ncc21 | 10300 | 236 | 95 | – |
| Cc1ccc(-c2ccc3ncc4c(c3c2)n(-c2cccc(C(F)(F)F)c2)c(=O)n4C)cn1 | 14500 | 81 | 21 | – |
| N#Cc1ccc(-c2ccc3ncc4[nH]c(=O)n(-c5cccc(C(F)(F)F)c5)c4c3c2)cc1 | > 45000 | 6330 | 2580 | 1 |
| N#Cc1ccc(-n2c(=O)[nH]c3cnc4ccc(-c5ccc(N)nc5)cc4c32)cc1 | > 45000 | 482 | 386 | – |
| O=c1[nH]c2cnc3ccc(-c4ccc(O)cc4)cc3c2n1-c1cccc(C(F)(F)F)c1 | 4060 | 1470 | 781 | 1 |
| O=c1[nH]c2cnc3ccc(-c4ccc5[nH]cnc5c4)cc3c2n1-c1cccc(C(F)(F)F)c1 | 3240 | 347 | 214 | – |
| Cn1c(=O)n(C2CCCCC2)c2c3cc(-c4ccc(N)nc4)ccc3ncc21 | 3840 | 1880 | 832 | – |
| Cn1c(=O)n(-c2cccc(C(F)(F)F)c2)c2c3cc(-c4cnc5ccccc5c4)ccc3ncc21 | 31600 | 5270 | 5780 | – |
| Nc1ccc(-c2ccc3ncc4[nH]c(=O)n(C5CCCCC5)c4c3c2)cn1 | 6500 | 2870 | 1350 | – |
| Cn1c(=O)n(-c2cccc(C(F)(F)F)c2)c2c3cc(-c4ccncc4)ccc3ncc21 | 1730 | 359 | 93 | – |
| Cn1c(=O)n(-c2cccc(C(F)(F)F)c2)c2c3cc(-c4cccc(N)c4)ccc3ncc21 | 13900 | 145 | 77 | 1 |
| Cn1c(=O)n(-c2cccc(C(F)(F)F)c2)c2c3cc(-c4ccc(S(C)(=O)=O)cc4)ccc3ncc21 | > 45000 | 855 | 578 | 1 |
| O=c1[nH]c2cnc3ccc(-c4ccncc4)cc3c2n1-c1cccc(C(F)(F)F)c1 | 1500 | 1140 | 313 | – |
| Cc1ccc(-c2ccc3ncc4[nH]c(=O)n(-c5cccc(C(F)(F)F)c5)c4c3c2)cc1 | > 45000 | 7050 | 5190 | 1 |
| Nc1ccc(-c2ccc3ncc4[nH]c(=O)n(-c5cccc(C(F)(F)F)c5)c4c3c2)cn1 | 3110 | 97 | 91 | – |
| Cc1ccc(-c2ccc3ncc4[nH]c(=O)n(-c5cccc(C(F)(F)F)c5)c4c3c2)cn1 | > 45000 | 320 | 180 | – |
| Cn1c(=O)n(-c2cccc(C(F)(F)F)c2)c2c3cc(-c4ccc(N)cc4)ccc3ncc21 | 5530 | 87 | 86 | 1 |
| CCn1c(=O)n(-c2cccc(C(F)(F)F)c2)c2c3cc(-c4ccc(Cl)cc4)ccc3ncc21 | > 45000 | 10400 | 3930 | 1 |
| NC(=O)c1ccc(-c2ccc3ncc4[nH]c(=O)n(-c5cccc(C(F)(F)F)c5)c4c3c2)cc1 | > 45000 | 294 | 109 | 1 |
| Cn1c(=O)n(-c2cccc(C(F)(F)F)c2)c2c3ccccc3ncc21 | > 45000 | 3640 | 17000 | – |
